Reference: ChEMBL document CHEMBL5036324 (J Med Chem, 2021)
Calls of active or inactive are those of the source. The calls are words filed in the database; no cut-off is given here.

Legend:
[1] = Toxicity in BALB/c mouse implanted with mouse CT26 cells assessed as decrease in body weight at 25 ug, ip administered once a week for 23 days; type: organism-based; conditions: in vivo, 552 h, dose 25 µg, time 23 day
Summary of the method: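 CT26 subcutaneous tumor-bearing BALB/c mice (n = 5) were treated from 100 mm³ tumor volume. TLR7/8 agonist was given ip once weekly, alone or with anti-PD-1 antibody (200 μg ip, twice weekly). Body weight was tracked over the treatment period and reported as mean ± SEM.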

[2] = test system: CT26; assay: Antitumor activity against mouse CT26 cells implanted in BALB/c mouse assessed as tumor growth delay at 25 ug, ip administered once per week and measured every 3 days for 23 days; type: functional, organism-based; conditions: dose 25.0 µg, time 23.0 day
Summary of the method: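 Subcutaneous CT26 tumours were grown in BALB/c mice, with cells cultured in DMEM/10% FBS. At a mean tumour size of 100 mm³, mice were randomised (n = 5/group). Agonist was given ip once weekly; anti-PD-1 or IgG isotype was given ip at 200 μg twice weekly. Tumour volume (V = 1/2ab²) was measured every 3 days. Mice were euthanised at 2000 mm³.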

COCCNc1nc(N)nc2ccc(Cc3ccc(CN(C)C)cc3)nc12
Activity [1]: Non-Toxic
Activity [2]: Active
